Screening data as filed in PubChem.
CHOP inh – blocks CHOP induction under ER stress; AID 2732; inhibition, % at 10 µM; CHO-K1 CHOP-promoter luciferase, tunicamycin-induced, 15-18 h; 220,000 compounds, 3.8% hits;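 active means compounds that reduced the stress-induced luciferase reporter signal by more than about 70% of percent inhibition, limit read from the data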
WT yeast gro inh – growth inhibition of WT yeast, mitochondrial fusion screen. mitochondrial fusion phenotypic screen, WT strain. inhibition, % at 10 µM. 190,000 compounds, 2.1% hits. AID 1362; in the data active means inhibition above about 58%; tested in S. cerevisiae
TbMetRS inhib – blocks T. brucei methionyl-tRNA synthetase activity; purified T. brucei MetRS, ATP depletion, Kinase-Glo luminescence; 360,000 compounds, 0.4% hits; AID 624268; inhibition, % at 11.9 µM;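 active means inhibition above a per-plate cutoff of the control wells' mean inhibition plus 3 SD, cut at about 5.5% in these data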
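Measured by: Kinase-Glo luciferase luminescence reporting remaining unconsumed ATP. Material: purified T. brucei MetRS enzyme. Doses: 11.9 µM compound single dose, 0.9% DMSO. Medium: HEPES buffer containing pyrophosphatase, BSA, spermine, DTT. Times: 15 min preincubation, 2 h reaction, all 25 °C. Reagent: methionine, ATP and bulk E. coli tRNA.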
GRIN3A LBD mod – NR3A (human) ligand-binding domain modulation. NR3A LBD differential scanning fluorimetry, Tm shift; 0% = protein alone, 100% = glycine-bound protein. Tm shift relative to glycine control, % at 25 µM. 340,000 compounds, 2.5% hits. AID 1259313;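 active means melting temperature shift of at least 10% of the positive control shift, at one fixed dose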
EBV gp42 inh – EBV gp42 inhibition; Q1HVG2; Fluorescence polarization binding assay, mP read-out; inhibition, % (tested at 21.74 µM); 220,000 compounds, 0.42% hits; in the data active means inhibition above about 50%
Target sequence (Q1HVG2 whole entry, looked up): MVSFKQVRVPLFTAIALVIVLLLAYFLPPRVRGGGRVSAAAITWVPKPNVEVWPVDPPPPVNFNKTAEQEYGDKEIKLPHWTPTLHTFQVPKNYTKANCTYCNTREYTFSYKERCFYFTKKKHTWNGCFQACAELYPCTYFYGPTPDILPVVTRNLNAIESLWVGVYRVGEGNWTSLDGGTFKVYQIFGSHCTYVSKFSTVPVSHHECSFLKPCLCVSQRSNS
MPTP block – inhibitors of mitochondrial permeability transition pore; 360,000 compounds, 1.4% hits; AID 602449; inhibition, % at 10 µM; isolated mouse mitochondria, Ca2+ swelling absorbance, 30 min;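 active means inhibition of 50% or more, scaled per plate between neutral and stimulator controls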
Each line names hits and unclear results; the compound was inactive in the other large screens. Rows were chosen to be rich in hits. Some 6.4% of all compounds tested hit in one or more screens of this group.

c1ccc(-c2nnsc2Sc2ccccn2)cc1	GRIN3A LBD mod 14.1
CCCSc1nnc(CSc2nc3nc(C)cc(C)n3n2)o1	none
Cc1cc(N/N=C/c2ccccc2F)nc(NCc2ccccc2)n1	none (no result: WT yeast gro inh)
CCOC(=O)c1ccc(-n2c(C)nc3c(cnn3-c3ccc(Cl)cc3)c2=O)cc1	CHOP inh 76
O=C(O)c1ccc(CN2CCOCC2)o1	none
NNC(=O)c1ccc(COc2ccccc2)cc1	none
C#CCOCCOCCOCCNc1nc(N2CCN(C(=O)CCCCCCCCCCNC(=O)[C@@H](CCSC)n3cc(CCO)nn3)CC2)nc(N2CCN(C(=O)CCCCCCCCCCNC(=O)[C@H]([C@@H](C)CC)n3cc(CCCCCN)nn3)CC2)n1	GRIN3A LBD mod 17 (no result: CHOP inh, WT yeast gro inh, TbMetRS inhib, EBV gp42 inh, MPTP block)
O=C(NCCc1nc2ccccc2[nH]1)c1cc([N+](=O)[O-])cc([N+](=O)[O-])c1	GRIN3A LBD mod 11.1
S=c1[nH]c(-c2ccc(Cl)cc2)cs1	WT yeast gro inh 65
COc1cc2c(cc1NC(=O)CSc1nccn1C)oc1ccccc12	none
CCCn1c(SCC(=O)Nc2cccc(C)n2)nnc1C(C)C	none
CC(=O)Nc1ccc2nc(NC(=O)COc3ccccc3C)sc2c1	GRIN3A LBD mod 23.2
Cc1c(C)c2ccc(OCC(=O)N3CCN(C(=O)C4COc5ccccc5O4)CC3)cc2oc1=O (configuration not stated)	none (no result: CHOP inh, WT yeast gro inh, EBV gp42 inh)
COc1ccc(Cc2nnc(N/N=C/c3ccc(O)cc3)[nH]c2=O)cc1OC	CHOP inh 84.3
COc1ccc(-c2cn3cccc(C)c3n2)cc1F	none
O=C1CC(c2ccccc2)Sc2nc(-c3ccccc3)c(-c3ccccc3)n21 (configuration not stated)	none
Cc1cc(C)nc(Nc2n[nH]c(COc3ccc(Cl)cc3)n2)n1	CHOP inh 92.7
CCOc1ccccc1-n1c(CN2CCN(C(=O)c3ccco3)CC2)nc2ccccc2c1=O	WT yeast gro inh 70
N#Cc1nc(-c2ccc(OCc3ccc(Cl)cc3)cc2)oc1N1CCC(C(N)=O)CC1	GRIN3A LBD mod 28 (no result: CHOP inh, EBV gp42 inh)
CN(C)S(=O)(=O)Oc1ccc(C(=O)Nc2cccc(Cl)c2)cc1	none
COC(=O)Cn1c2ccccc2c2nc(=O)cc(C)n21	none
COC(=O)c1ccc(-n2c(C)ccc2-c2ccccc2)cc1	none
O=C(CNc1ccccc1)N/N=C/c1ccc2c(c1)OCCO2	GRIN3A LBD mod 15.5
COc1cc2c(cc1NC(=O)/C=C/c1ccccc1)oc1ccccc12	GRIN3A LBD mod 20.1
CCOC(=O)C(N)CSC1CC(=O)N(c2ccc(C(=O)OC)cc2)C1=O (configuration not stated)	none
O=C(CNC(=S)N(Cc1ccccc1)Cc1cccs1)NCc1ccc(F)cc1	WT yeast gro inh 60.9
COc1ccc(NC(=O)C2Cc3c(-c4ccccc4Oc4ccccc4)ccnc3O2)cn1 (configuration not stated)	none (no result: CHOP inh, WT yeast gro inh, GRIN3A LBD mod, EBV gp42 inh)
Cc1ccc[n+](-c2[nH]c(=O)sc2/C=N/N=C(\[O-])CCn2c3ccccc3c3ccccc32)c1	none (no result: WT yeast gro inh)
COc1ccc(NC(=O)CCCn2c(=O)c3sccc3n(Cc3ccccc3)c2=O)cc1	none
COc1cccc(C(=O)Nc2ccc3c(c2)C(=O)c2ccccc2C3=O)c1	GRIN3A LBD mod 15.9
CCc1ccc(/C=C(\C#N)C(=O)NC2CCS(=O)(=O)C2)cc1 (configuration not stated)	none (no result: CHOP inh, WT yeast gro inh, EBV gp42 inh)
Cc1ccc(CNC(=O)Cn2nnc(C(=O)Nc3cc(C)ccc3C)c2N)cc1	GRIN3A LBD mod 14.8 (no result: CHOP inh, WT yeast gro inh, EBV gp42 inh)
Cc1ccc(C(=O)NC(=S)NNC(=O)COc2ccccc2C)cc1	CHOP inh 103
CCOC(=O)c1c(NC(=O)CN2CCCc3ccccc32)sc(C(C)=O)c1C	CHOP inh 93
C#CC(=O)N(c1ccc(OC)cc1OC)C(C(=O)NC1CCCC1)c1cccs1 (configuration not stated)	CHOP inh 107
O=c1/c(=C/c2cn(-c3ccccc3)nc2-c2ccc(F)cc2)sc2nc3ccccc3n12	none (no result: TbMetRS inhib, GRIN3A LBD mod, MPTP block)
COc1ccccc1C(=O)N/C(=C\c1ccc(Br)cc1)C(=O)NCCO	none
O=S(=O)(NCC(c1cccnc1)N1CCN(c2ccc(F)cc2)CC1)c1ccc(F)cc1 (configuration not stated)	CHOP inh 93.8
COC(=O)CNC(c1ccccc1)c1cc(C)ccc1NC(=O)c1cccc(Cl)c1 (configuration not stated)	WT yeast gro inh 70.7
CN(c1ccccc1)S(=O)(=O)c1cccc(C(=O)OCC(=O)Nc2ccc(C(N)=O)cc2)c1	none (no result: CHOP inh, WT yeast gro inh, EBV gp42 inh)
Cc1cc(C)c2c(C)c(C(=O)NCc3ccncc3)oc2c1	none
Cc1ccc(C(=O)Oc2ccc([N+](=O)[O-])cc2)cc1S(=O)(=O)N1CCCCCC1	GRIN3A LBD mod 13
COCCn1c(NCc2ccccc2)nc2c1c(=O)[nH]c(=O)n2C	none
CC(=O)NCC(=O)N1CCCC(C(=O)c2ccc(-c3ccccc3)c(F)c2)C1 (configuration not stated)	none
Cc1ccc(C)c(CNS(=O)(=O)c2c(C)[nH]c(C)c2C(=O)N2CCCC2)c1	none (no result: CHOP inh, WT yeast gro inh, EBV gp42 inh)
O=C(Cc1ccc(Cl)cc1)NNS(=O)(=O)c1ccc([N+](=O)[O-])cc1	none
CCC(=O)Nc1cccc(C(=O)OCC(=O)c2ccccc2Cl)c1	none
CCCSc1cc(NCCOC(C)=O)c([N+](=O)[O-])c2nonc12	GRIN3A LBD mod 13
O=C(NCc1ccc(F)cc1)c1cc2c(s1)CCCC2	none
CN(C)/C=C(/C#N)C(=O)c1cccc(Oc2ccc(C(C)(C)C)cc2)c1	CHOP inh 93, WT yeast gro inh 65
N#Cc1c(NC(=O)CN2CCN(C(=O)c3ccco3)CC2)sc2c1CCCCC2	none
CC1=Nc2ccccc2/C1=C/c1c(C)[nH]c2ccccc12	none (no result: CHOP inh, WT yeast gro inh, EBV gp42 inh)
CN1C/C(=C/c2cccnc2)C(=O)/C(=C/c2cccnc2)C1	CHOP inh 81, GRIN3A LBD mod 20
Cc1cc[n+](-c2[nH]c(=O)sc2/C=N/NC([S-])=Nc2ccccc2)cc1C	EBV gp42 inh 64.5
O=c1cc(NCc2ccccc2)c2ccccc2o1	none
O=C(CSc1nnc(-c2c[nH]c3ccccc23)o1)N(Cc1ccccc1)c1ccc(F)cc1	CHOP inh 71.5, WT yeast gro inh 59.5
O=[N+]([O-])c1ccccc1/C=N/Nc1nc(N2CCCC2)nc(N2CCCC2)n1	CHOP inh 75
Fc1ccc(/C=N/NC(=S)Nc2ccc(Cl)cc2Cl)cc1	none (no result: WT yeast gro inh)
Cc1cccc(-c2noc(CN(C(=O)CCc3ccccc3)C(C)C)n2)c1	CHOP inh 70.4
Cc1ccc(N(CC(=O)NC(C)C)C(=O)CCC(=O)Nc2nccs2)c(C)c1	none (no result: CHOP inh, WT yeast gro inh, EBV gp42 inh)
Cc1nc(NC(=O)c2ccccc2O)sc1C	none (no result: CHOP inh, WT yeast gro inh, EBV gp42 inh)
CCCc1nc(SCC(=O)NC2CCCC2)c2ccccc2n1	none (no result: CHOP inh, WT yeast gro inh, EBV gp42 inh)
